The values below come from the array DNA melting data of Ke et al. (doi:10.1101/2024.01.08.574731).

The nature of data set [1]: melting temperature; fluorescence melt of hairpins on a sequencing array, two-state fit, raised by 9.35 °C to match UV melts. The following applies: sodium 0.088 M. The gist of the method: (§1)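 Cy3 signals were normalised both to pre-quench Cy3 and to control constructs. They came from library hairpins carrying annealed Cy3 and quencher oligos on a sequenced MiSeq flow cell, imaged in 50 mM Na-HEPES pH 8.0, 25 mM NaCl, in 2.5 °C steps up to 60 °C. Bootstrapped two-state fits gave melting temperature and folding enthalpy, and four replicates were combined by inverse variance. Fitted temperatures were then raised by 9.35 °C to match UV melts.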

Data set [2] in a line: folding enthalpy; higher = less favourable; fluorescence melt of hairpins on a sequencing array, two-state fit. The following applies: sodium 0.088 M. The gist of the method: as §1

On to GAGCGACGAAAGTCCTC (((.(((....)))))), for which the Tm in data set [1] was found to be 48.3 °C. Also, the folding enthalpy in data set [2] was -17.1 kcal/mol.

Consider GATCCGCAGCCGGATC ((((((....)))))), for which, in data set [1], the Tm amounted to 55.9 °C. Also, the folding enthalpy in data set [2] is -40.7 kcal/mol.

GATCAGATACTGATC ((((((...)))))): the Tm in data set [1] is 50.6 °C. In addition, in data set [2], the folding enthalpy was -34.2 kcal/mol.

For the sequence CGATCGGAAACGAGTTCG ((((((....)))..))), in data set [1], the Tm amounted to 34.3 °C. Further, in data set [2], the folding enthalpy was -20.5 kcal/mol.

On to GTTTGAGGAAACTCAAGC (.(((((....))))).), for which the Tm in data set [1] is 40.5 °C. Moreover, the folding enthalpy in data set [2] is -25.1 kcal/mol.

With GCTGTTCGAAAGAAAGC (((.(((....)))))), the Tm in data set [1] worked out at 36.7 °C. The folding enthalpy in data set [2] was -15.6 kcal/mol.

For GGTATAACGAAAGTTACC (((..(((....)))))), the Tm in data set [1] was found to be 37.8 °C. In addition, the folding enthalpy in data set [2] was -13.7 kcal/mol.

As to GGAATGGGAAACCATTTC (.(((((....))))).), the Tm in data set [1] came out at 42.2 °C. In data set [2], the folding enthalpy is -34.4 kcal/mol.

For the sequence GTTTAGGCGAAAGCCAAC (((..(((....)))))), the Tm in data set [1] amounted to 33.3 °C. Also, the folding enthalpy in data set [2] was -10.1 kcal/mol.

On to GTCGAGGAAACTCGAC ((((((....)))))), for which the Tm in data set [1] amounted to 63.3 °C. Also, in data set [2], the folding enthalpy was -45.2 kcal/mol.

For the sequence GCACAGCGAAAGCGCTGC (((..((....))..))), the Tm in data set [1] came out at 49.2 °C. In data set [2], the folding enthalpy was -14.8 kcal/mol.

On to GAAGAACGAAAGTTGTTC (((.(((....))).))), for which the Tm in data set [1] is 41.4 °C. Moreover, the folding enthalpy in data set [2] is -32.7 kcal/mol.

Turning to GTTCTGGAAACAGAAC ((((((....)))))), in data set [1], the Tm was 53.4 °C. For the same sequence, the folding enthalpy in data set [2] is -37.2 kcal/mol.

In the case of GATCGGCGTACCGATC ((((((....)))))), the Tm in data set [1] was determined as 59.5 °C. Further, in data set [2], the folding enthalpy was -38.2 kcal/mol.

As to GTGCTAGAAATAGCAC ((((((....)))))), the Tm in data set [1] stood at 56.5 °C. In data set [2], the folding enthalpy was -40.3 kcal/mol.

On to GGTTTTGGAAACAAGACC (((.(((....))).))), for which the Tm in data set [1] worked out at 42.8 °C. Besides, the folding enthalpy in data set [2] was -31.6 kcal/mol.

As for GATCTCTGACGAGATC ((((((....)))))), the Tm in data set [1] worked out at 50 °C. Also, in data set [2], the folding enthalpy was -30.5 kcal/mol.

Consider GTCTTCTCGAAAGAGGAC (((..(((....)))))), for which the Tm in data set [1] turned out to be 33.5 °C. Further, the folding enthalpy in data set [2] is -17.2 kcal/mol.

On to GGCGATCGAAAGATTGCC (((.(((....))).))), for which, in data set [1], the Tm came out at 62.9 °C. Further, the folding enthalpy in data set [2] was -46.7 kcal/mol.

On to GGATCTGGAAACAGGTCC (((.(((....))).))), for which, in data set [1], the Tm was found to be 50.6 °C. Moreover, the folding enthalpy in data set [2] is -31.5 kcal/mol.

Regarding GTTTCGGAAACGAAAC ((((((....)))))), the Tm in data set [1] stood at 56.9 °C. Further, the folding enthalpy in data set [2] was -35.9 kcal/mol.

With GATCCAATTATGGATC ((((((....)))))), in data set [1], the Tm was 50.4 °C. The folding enthalpy in data set [2] was -36.5 kcal/mol.

With GGGGGCGAAAGCCGTCCC ((((((....)))..))), the Tm in data set [1] is 49.4 °C. In addition, in data set [2], the folding enthalpy is -13.7 kcal/mol.

Turning to GATCATTCATATGATC ((((((....)))))), the Tm in data set [1] was found to be 48 °C. The folding enthalpy in data set [2] was -38.8 kcal/mol.

For GATCTGGCAGCAGATC ((((((....)))))), in data set [1], the Tm was found to be 51.3 °C. In data set [2], the folding enthalpy is -41.8 kcal/mol.

As to GATCTGCATCCAGATC ((((((....)))))), in data set [1], the Tm turned out to be 46.7 °C. For the same sequence, in data set [2], the folding enthalpy was -42 kcal/mol.

For the sequence GATCGGCCTCCCGATC ((((((....)))))), the Tm in data set [1] was found to be 55.8 °C. Moreover, in data set [2], the folding enthalpy is -35 kcal/mol.

As to GTACAGTCGAAAGACTAC (((..(((....)))))), in data set [1], the Tm stood at 29.7 °C. Further, in data set [2], the folding enthalpy was -10.2 kcal/mol.

Regarding GTATGAGGAAACTCGTAC (((.(((....))).))), the Tm in data set [1] was 44 °C. Besides, the folding enthalpy in data set [2] is -33.4 kcal/mol.

Take GGATTGGCGAAAGCCTCC (((..(((....)))))): the Tm in data set [1] is 35.3 °C. The folding enthalpy in data set [2] is -10.5 kcal/mol.

As for GATCGAGTGGTCGATC ((((((....)))))), the Tm in data set [1] was 53.9 °C. Also, the folding enthalpy in data set [2] was -8.38 kcal/mol.
